Data on seven compounds can be found in ChEMBL document CHEMBL4368913, “Design, Synthesis, and Biological Evaluation of 6-Substituted Thieno[3,2- d]pyrimidine Analogues as Dual Epidermal Growth Factor Receptor Kinase and Microtubule Inhibitors” (J Med Chem, 2019).

Usually IC50 stands for the midpoint of a concentration-inhibition curve. One may read the inhibition as how much of the control response was suppressed.

Molecules are shown by their SMILES. Where only a bound is given, the exact number is not on record here.

In assay [1] the test system is RS4-11. Nature of the assay: Antiproliferative activity against human RS4:11 cells after 72 hrs by MTT assay. Type of assay: functional, cell-based. The conditions noted are these: RS4-11, 72 h. The essentials: (§1)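 Cells in medium with 10% FBS, seeded at 8×10^3 per well, 18 h at 37 °C, 5% CO2, then graded compound concentrations (DMSO ≤0.25%) for 72 h. Viability by MTT. […] Mean ± SE of dose-response curves from at least three independent experiments.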
For orientation: Tetrazolium dyes change colour on reduction, which living cells bring about.

Assay [2] has as its system HT-29. Nature of the assay: Antiproliferative activity against human HT-29 cells after 72 hrs by MTT assay. It counts as functional, cell-based. The note with it: HT-29, 72 h.
The subject of assay [3] is HeLa. Nature of the assay: Antiproliferative activity against human HeLa cells after 72 hrs by MTT assay. Type of assay: functional, cell-based.
The subject of assay [4] is Jurkat. Description: Antiproliferative activity against human Jurkat cells after 72 hrs by MTT assay. Type of assay: functional, cell-based. An outline of the steps:
as §1

The test system of assay [5] is A549. Description: Antiproliferative activity against human A549 cells after 72 hrs by MTT assay. The note with it: A549, 72 h. Type of assay: functional, cell-based.
For assay [6], the system named is B16. Description: Antitumor activity against mouse B16 cells allografted in C57BL/6 mouse assessed as reduction in tumor burden at 30 mg/kg, ip dosing starting on day 9 post tumor injection administered […] on day 9,11, 13 and 15 relative to control. Type of assay: functional. Set-up: scale not given: the % may be the effect or the level left. The essentials: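 Male C57BL/6 mice, six weeks old, given 2.5×10^5 BL6-B16 murine melanoma cells subcutaneously in the dorsolateral flank in PBS. Once tumours were palpable, compound in 50 µL DMSO was given intraperitoneally every other day from day 9 (days 9, 11, 13, 15); controls received vehicle. Tumour volume compared with control; 5 animals per group; mean ± SEM.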

Assay [7] addresses Epidermal growth factor receptor (Homo sapiens, UniProt P00533). Description: Inhibition of wild type EGFR (unknown origin) by bioluminescent ADP-glo kinase assay. A general note: In ADP-Glo the light output rises with the ADP produced.
The target in assay [8] is Tubulin (Bos taurus, UniProt Q6B856+Q862L2+Q862F3). Nature of the assay: Inhibition of bovine brain tubulin polymerization after 20 mins. The essentials:
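Bovine brain tubulin (10 μM) preincubated with varying compound concentrations in 0.8 M monosodium glutamate, pH 6.6, at 30 °C, then chilled to 0 °C. 0.4 mM GTP added, mixtures warmed to 30 °C, assembly followed by turbidity at 350 nm.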

For assay [9], the target named is T1, Vascular endothelial growth factor receptor 2 (Homo sapiens, UniProt P35968). Description: Inhibition of wild type VEGFR2 (unknown origin) by bioluminescent ADP-glo kinase assay.
T1 sequence (P35968 whole entry): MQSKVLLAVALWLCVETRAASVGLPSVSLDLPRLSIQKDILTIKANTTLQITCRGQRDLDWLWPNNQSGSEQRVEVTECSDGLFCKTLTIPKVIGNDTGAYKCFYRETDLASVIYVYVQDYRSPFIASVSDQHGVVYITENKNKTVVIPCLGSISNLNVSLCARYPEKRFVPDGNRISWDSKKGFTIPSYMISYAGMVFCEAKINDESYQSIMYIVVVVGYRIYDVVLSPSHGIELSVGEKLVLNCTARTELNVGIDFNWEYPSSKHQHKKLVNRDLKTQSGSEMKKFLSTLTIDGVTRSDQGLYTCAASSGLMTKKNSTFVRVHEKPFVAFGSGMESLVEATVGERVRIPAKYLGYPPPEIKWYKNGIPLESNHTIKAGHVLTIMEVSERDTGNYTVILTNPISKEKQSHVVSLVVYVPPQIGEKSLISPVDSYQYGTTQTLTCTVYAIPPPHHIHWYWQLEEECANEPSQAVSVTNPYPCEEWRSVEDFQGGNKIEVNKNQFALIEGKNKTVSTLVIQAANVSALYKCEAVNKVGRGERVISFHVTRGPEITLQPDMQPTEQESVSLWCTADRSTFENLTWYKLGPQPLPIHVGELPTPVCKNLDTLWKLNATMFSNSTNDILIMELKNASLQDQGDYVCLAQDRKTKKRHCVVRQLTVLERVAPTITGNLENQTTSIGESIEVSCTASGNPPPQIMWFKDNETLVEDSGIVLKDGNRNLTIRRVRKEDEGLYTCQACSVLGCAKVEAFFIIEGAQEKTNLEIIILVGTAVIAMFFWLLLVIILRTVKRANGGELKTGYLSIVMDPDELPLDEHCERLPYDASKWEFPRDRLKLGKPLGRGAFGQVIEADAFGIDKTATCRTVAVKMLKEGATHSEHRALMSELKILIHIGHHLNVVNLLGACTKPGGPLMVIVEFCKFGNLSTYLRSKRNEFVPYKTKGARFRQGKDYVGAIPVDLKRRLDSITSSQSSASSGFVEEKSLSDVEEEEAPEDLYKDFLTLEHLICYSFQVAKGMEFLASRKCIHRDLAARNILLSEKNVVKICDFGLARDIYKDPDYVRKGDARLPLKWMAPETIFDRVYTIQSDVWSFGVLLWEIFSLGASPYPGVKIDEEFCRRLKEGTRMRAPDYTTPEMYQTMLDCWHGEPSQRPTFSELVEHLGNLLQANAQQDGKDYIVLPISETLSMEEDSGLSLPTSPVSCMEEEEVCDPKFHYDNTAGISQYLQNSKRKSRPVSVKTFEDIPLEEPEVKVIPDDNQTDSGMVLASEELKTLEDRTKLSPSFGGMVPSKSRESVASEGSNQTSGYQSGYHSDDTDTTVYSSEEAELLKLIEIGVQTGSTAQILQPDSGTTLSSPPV
Assay [10] deals with T1, Vascular endothelial growth factor receptor 2. Nature of the assay: Inhibition of VEGFR2 (unknown origin).
The target in assay [11] is Tubulin (Bos taurus) (UniProt Q6B856+Q862L2+Q862F3). Nature of the assay: Inhibition of [3H]-colchicine binding to bovine brain tubulin at 1 to 5 uM after 20 mins relative to control. An outline of the steps: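 Colchicine-binding inhibition in mixtures of 1 μM tubulin, 5 μM [3H]colchicine and test compound at 1 or 5 μM.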

Sequence of Epidermal growth factor receptor (P00533 whole entry): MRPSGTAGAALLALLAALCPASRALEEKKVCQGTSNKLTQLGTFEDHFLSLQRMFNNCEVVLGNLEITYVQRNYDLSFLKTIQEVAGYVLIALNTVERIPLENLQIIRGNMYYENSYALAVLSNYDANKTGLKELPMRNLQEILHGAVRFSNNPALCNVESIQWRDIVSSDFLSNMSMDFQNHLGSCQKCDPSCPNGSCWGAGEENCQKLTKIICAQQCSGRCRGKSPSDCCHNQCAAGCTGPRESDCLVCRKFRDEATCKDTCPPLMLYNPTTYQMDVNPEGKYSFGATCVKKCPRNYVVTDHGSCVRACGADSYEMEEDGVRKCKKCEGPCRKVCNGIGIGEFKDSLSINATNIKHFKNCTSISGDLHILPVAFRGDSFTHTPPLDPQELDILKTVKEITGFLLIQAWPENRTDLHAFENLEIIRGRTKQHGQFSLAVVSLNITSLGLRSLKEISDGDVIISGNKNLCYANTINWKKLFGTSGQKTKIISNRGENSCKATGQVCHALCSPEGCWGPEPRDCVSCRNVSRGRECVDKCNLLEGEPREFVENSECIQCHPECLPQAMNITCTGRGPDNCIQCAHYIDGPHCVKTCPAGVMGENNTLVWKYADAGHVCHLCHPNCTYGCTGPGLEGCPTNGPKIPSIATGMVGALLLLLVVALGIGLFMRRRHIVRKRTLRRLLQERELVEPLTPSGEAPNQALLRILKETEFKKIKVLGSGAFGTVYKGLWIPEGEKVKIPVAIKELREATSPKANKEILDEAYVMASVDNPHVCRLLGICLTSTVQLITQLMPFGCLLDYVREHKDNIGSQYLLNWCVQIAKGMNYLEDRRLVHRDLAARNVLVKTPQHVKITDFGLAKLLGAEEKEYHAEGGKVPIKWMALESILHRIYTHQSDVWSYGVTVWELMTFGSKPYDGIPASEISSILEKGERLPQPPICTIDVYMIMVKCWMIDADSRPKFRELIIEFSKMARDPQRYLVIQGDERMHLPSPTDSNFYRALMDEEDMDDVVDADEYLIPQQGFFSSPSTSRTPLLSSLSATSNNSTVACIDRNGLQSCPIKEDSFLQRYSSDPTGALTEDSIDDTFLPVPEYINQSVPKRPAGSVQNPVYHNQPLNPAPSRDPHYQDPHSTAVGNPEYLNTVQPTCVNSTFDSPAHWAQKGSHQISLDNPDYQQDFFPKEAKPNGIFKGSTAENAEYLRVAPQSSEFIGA

`COc1ccc(/C=C\c2cc(OC)c(OC)c(OC)c2)cc1O` [COMBRETASTATIN A4] gave an IC50 in assay [1] of 1 nM.
Turning to `COc1cc(Nc2ncnc3cc(-c4ccc(F)cc4)sc23)cc(OC)c1OC`, the half-maximal inhibitory concentration (IC50) was found to be 1900 nM in [2]; 450 nM in assay [3]; 260 nM in [4]; 1900 nM in assay [1]; 13500 nM in assay [5].
Regarding `COc1ccc(/C=C\c2cc(OC)c(OC)c(OC)c2)cc1OP(=O)([O-])[O-].[Na+].[Na+]` [FOSBRETABULIN DISODIUM], the Activity in assay [6] was 34.9%.
`COc1cc(Nc2ncnc3cc(-c4cccs4)sc23)cc(OC)c1OC`: the IC50 in assay [2] came out at 210 nM; in assay [7], 2.5 nM; in assay [3] it was 1700 nM; in [8] it was 18000 nM; in assay [4] it was 80 nM; in assay [1], 360 nM. The IC50 in assay [5] is 5100 nM; in [9] it was over 1000 nM.
In the case of `Cc1cc2cc(Nc3ncnc4cc(-c5ccccc5)sc34)ccc2[nH]1`, in [10], the IC50 was 140 nM.
For the compound `COc1ccc(-c2cc3ncnc(Nc4cc(OC)c(OC)c(OC)c4)c3s2)cc1`, the half-inhibitory concentration (IC50) in assay [2] worked out at 60 nM; in assay [7], 52 nM; in assay [3], 170 nM; in [8] it was 2800 nM; in [4], 5 nM; in assay [1], 4 nM. In addition, the IC50 in assay [5] is 430 nM; in [9], over 1000 nM. This compound also showed an inhibition in [11] of 31%.
`COc1cc(Nc2ncnc3cc(-c4ccc(I)cc4)sc23)cc(OC)c1OC`: the IC50 in assay [2] was determined as 250 nM; in assay [7] it was 10 nM; in assay [3], 280 nM; in [8] it was 2500 nM; in [4], 300 nM; in assay [1] it was 170 nM. The values for the IC50 in assay [5] and in [9] were 770 nM and over 1000 nM, respectively. This compound also showed an inhibition in [11] of 35%.
